Data from ChEMBL document CHEMBL1143090, “Structure-activity relationship and liver microsome stability studies of pyrrole necroptosis inhibitors” (Bioorg Med Chem Lett, 2008).
Activity calls are given as the source filed them. No cut-off for these calls is given here.

How the values were obtained:
[1] = system: Jurkat; assay: Inhibition of TNF-alpha-induced necroptosis in FADD-deficient human Jurkat T cells; format: functional, cell-based
In short: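 FADD-deficient variant of human Jurkat T cells given 10 ng/mL human TNF-α alongside increasing test compound concentrations for 24 h. Viability read by ATP-based assay; EC50 from the concentration series.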

[2] = organism: Mus musculus; assay: Inhibition of necroptosis in zVAD-induced mouse fibroblast assessed as cell viability at 30 uM after 24 hrs; format: functional
In short: (§1)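 FADD-deficient Jurkat, L929 and mouse adult lung fibroblast cells exposed 24 hr to 10 ng/mL human TNF-α and/or 100 µM zVAD.fmk, with compound at 30 µM. ATP-based viability, normalized to compound-treated cells without necroptotic stimulus (100%); N = 2, standard deviation.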

[3] = system: Jurkat; assay: Inhibition of necroptosis in TNF-alpha-induced human Jurkat T cells assessed as cell viability at 30 uM after 24 hrs; format: functional, cell-based; in short: as §1
[4] = system: L929; assay: Inhibition of necroptosis in zVAD-induced mouse L929 cells assessed as cell viability at 30 uM after 24 hrs; format: functional, cell-based; in short: as §1
[5] = Intrinsic clearance in mouse liver microsome; format: ADME; settings: liver microsomes
In short: (§2)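 Pooled mouse liver microsomes (0.5 mg/mL protein) with 3 µM final compound and 1 mM NADPH, sampled at 0, 5, 15, 30, 60 min; no-NADPH incubation as negative control. Methanol quench, LC/MS (N=3) against internal standard; ln peak-area ratio vs time slope gives k, t1/2 = 0.693/k, CLint = V(0.693)/t1/2.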

[6] = Metabolic stability assessed as half life in mouse liver microsomes; format: ADME, Microsome; in short: as §2
[7] = system: L929; assay: Inhibition of necroptosis in TNF-alpha-induced mouse L929 cells assessed as cell viability at 30 uM after 24 hrs; format: functional, cell-based; in short: as §1

Structure (SMILES) | EC50 [1] | other results
CC(C)n1cccc1C(=O)N[C@@H](C)c1c(F)cccc1Cl | 520 nM | –
Cc1ccn(C(C)C)c1C(=O)NCc1c(F)cccc1Cl | 7800 nM | –
Cn1c(C#N)ccc1C(=O)NCc1c(F)cccc1Cl | 340 nM | –
CC(C)n1cccc1C(=O)N[C@H](C)c1c(F)cccc1Cl | > 20000 nM | –
Cc1cc[nH]c1C(=O)NCc1c(F)cccc1Cl | 4900 nM | –
Cn1cc(C#N)cc1C(=O)NCc1c(F)cccc1Cl | > 20000 nM | –
C[C@H](NC(=O)c1snnc1C1CC1)c1c(F)cccc1Cl | – | Activity [2]: Active; Activity [3]: Active; Activity [4]: Active; microsomal CLint [5]: 42.6 µL/min/mg; half-life [6]: 0.542 h; Activity [7]: Active
CC(C)n1cc(C#N)cc1C(=O)NCc1c(F)cccc1Cl | > 20000 nM | –
Cn1c(Cl)ccc1C(=O)NCc1c(F)cccc1Cl | 740 nM | –
CC(C)n1cccc1C(=O)NCc1c(F)cccc1Cl | 440 nM | –
CC(c1ccccc1)n1cccc1C(=O)NCc1c(F)cccc1Cl (centres undefined) | > 20000 nM | –
CC(C)n1c(C#N)ccc1C(=O)NCc1c(F)cccc1Cl | 1400 nM | –
Cn1cccc1C(=O)NCc1c(F)cccc1Cl | 900 nM | –
CCCCC(NC(=O)c1cccn1C(C)C)c1c(F)cccc1Cl (racemic) | > 20000 nM | –
CCn1c(Br)ccc1C(=O)NCc1c(F)cccc1Cl | 2400 nM | –
O=C(NCc1c(F)cccc1Cl)c1ccc[nH]1 | > 20000 nM | –
Cn1c(C#N)ccc1S(=O)(=O)NCc1c(F)cccc1Cl | > 20000 nM | –
CC(NC(=O)c1cccn1C(C)C)c1c(F)cccc1Cl (racemic) | 2100 nM | –
CN(Cc1c(F)cccc1Cl)C(=O)c1cccn1C | > 20000 nM | –
Cc1ccccc1C(=O)NCc1c(F)cccc1Cl | – | microsomal CLint [5]: 7.13 µL/min/mg; half-life [6]: 3.23 h
Cc1ccn(C)c1C(=O)NCc1c(F)cccc1Cl | > 20000 nM | –
CCn1c(C#N)ccc1C(=O)NCc1c(F)cccc1Cl | 1900 nM | –
O=C(NCc1c(F)cccc1Cl)c1cccn1Cc1ccccc1 | > 20000 nM | –
CN1C(=O)C(Cc2c[nH]c3ccccc23)NC1=S (racemic) [NECROSTATIN] | 50 nM | Activity [2]: Active; Activity [3]: Active; Activity [4]: Active; Activity [7]: Active
